# Assay outcomes as filed in PubChem BioAssay.
# Hits are enriched below; roughly 1.5% of the tested compounds scored in any of these assays.
# APJ ag: activates the human apelin receptor APJ. 330,000 compounds, 0.11% hits. activation, % at 20 µM. CHO-K1 APJ PathHunter beta-arrestin, luminescence; 0% DMSO wells, 100% apelin. AID 2520;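 active = activation more than six SD over the plate average, tested at 20 µM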;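 also: 0% = DMSO alone and 100% = apelin-13 at 10 nM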
#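 Assay system: engineered CHO-K1 APJ arrestin reporter cells; Amount: 1000 CHO-K1 reporter cells seeded per well; Dosing: one dose, 20 µM compound, 1% DMSO; Times: compound stimulation 90 min at 25 °C, detection 60 min; Measured by: luminescent beta-gal fragment complementation, chemiluminescent substrate; Read-out: APJ–arrestin association signal; Controls: DMSO vs Apelin-13 10 nM.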
# EBI2 block: EBI2 (human) antagonism. EBI2 beta-arrestin recruitment, luminescence, 7a,25-OHC stimulated. AID 651636. 360,000 compounds, 0.81% hits. inhibition, % at 5 µM. P32249; in the data active = inhibition above about 38%;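 also: enzyme fragment complementation signal reports receptor beta-arrestin coupling in cells; 0% = agonist plus DMSO wells and 100% = wells without agonist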
# APJ antag: APJ receptor antagonism; 330,000 compounds, 0.32% hits; AID 2521; inhibition, % at 20 µM; CHO-K1 APJ beta-arrestin complementation, luminescence;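 active = inhibition above about 40% at 20 µM, limit read from the data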;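 also: cells challenged with 10 nM apelin-13 agonist together with compound; plate controls were apelin-13 plus DMSO wells for no effect and DMSO wells lacking apelin-13 for full effect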
# CCR6 antagonist: antagonists of human CCR6 receptor; P51684; CHO-K1 CCR6 PathHunter beta-arrestin, luminescence, CCL20-stimulated; inhibition, % at 20 µM; 340,000 compounds, 0.49% hits; AID 493098;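 active = compounds whose inhibition of the agonist-driven luminescence signal at 20 µM reaches about 50%, limit read from the data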;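 also: cells stimulated with CCL20 at 14 nM final; plate controls were DMSO with CCL20 for no effect and DMSO without agonist for full effect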
# Target sequence (P51684 whole entry, looked up): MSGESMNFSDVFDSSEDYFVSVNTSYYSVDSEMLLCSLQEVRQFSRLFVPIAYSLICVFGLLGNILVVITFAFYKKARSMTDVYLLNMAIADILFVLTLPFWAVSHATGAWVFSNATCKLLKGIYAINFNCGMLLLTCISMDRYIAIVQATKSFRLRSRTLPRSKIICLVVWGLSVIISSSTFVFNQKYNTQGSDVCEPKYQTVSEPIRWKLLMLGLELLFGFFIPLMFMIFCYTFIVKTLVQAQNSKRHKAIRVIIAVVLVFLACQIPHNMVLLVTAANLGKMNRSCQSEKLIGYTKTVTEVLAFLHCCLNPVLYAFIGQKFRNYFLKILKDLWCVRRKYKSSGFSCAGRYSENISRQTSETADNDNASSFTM
# CXCR6 inh: inhibitors of human CXCR6 receptor. inhibition, % at 20 µM. O00574. 360,000 compounds, 0.36% hits. CHO-K1 PathHunter CXCR6 beta-arrestin, luminescence; in the data active = inhibition above about 34%, passing the limit was not always enough;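 also: antagonist mode with CXCL16 agonist at 10 nM final; 0% = 10 nM CXCL16 with DMSO and 100% = unstimulated wells without agonist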
# * = called active by the depositor; nt = no result shown.
SMILES,APJ ag,EBI2 block,APJ antag,CCR6 antagonist,CXCR6 inh
O=S(=O)(N1CCCCC1)N1CCN(CC(O)COc2ccc3cc(Br)ccc3c2)CC1 (stereo not given),4,90*,-19,0,-13
COc1ccccc1N(C(C)=O)C1=C(Cl)C(=O)c2ccccc2C1=O,nt,3,nt,nt,96*
CCc1nc2ccc(C(=O)N3CCN(c4cccc(OC)c4)CC3)cc2nc1CC,-4,-3,10,14,5
CC(C)Oc1cccc(C(=O)NC(=S)NCc2cccnc2)c1,-4,16,25,6,-2
O=C(O)c1cc(N=Nc2c(O)[nH]c3ccc([N+](=O)[O-])cc23)ccc1Cl,-7,11,36,40,40*
COc1cc(SSc2cc(OC)cc([N+](=O)[O-])c2N)c(N)c([N+](=O)[O-])c1,0,41,-17,54*,30
CCCn1nnc(NC(=S)NC(=O)c2ccc(-c3ccc(Br)cc3)o2)n1,-9,8,14,59*,31
CCN(CC)S(=O)(=O)c1ccc2oc(C(=O)NCc3ccc(C)cc3)c(C)c2c1,2,70*,6,13,-6
CCCOc1ccc(C2C(=O)N(C3CCCCC3)CC(=O)N2CCCOCC)cc1OC (stereo not given),-6,-5,-4,-4,-6
O=C(c1csc2ccccc12)N1CCN(c2ccc(Cl)c(Cl)c2)CC1,2,38,16,13,-4
COc1ccc(-c2nc(N)nc(C(F)(F)F)c2-c2ccccc2OC)c(O)c1,2,8,0,-6,1
C=C1C(=O)OC2CC1C(O)CC(C)=CCCC(C)=CC(O)CC2C (stereo not given),nt,0,nt,12,7
O=C(NC1CC1)C1CCN(S(=O)(=O)c2cc([N+](=O)[O-])ccc2Cl)CC1,1,-4,-17,10,-4
Cc1ccc(C(OC(=O)c2ccco2)C(=O)NC(C)(C)C)cc1 (stereo not given),-2,-8,12,15,3
CCOc1ccc(NC(=S)Nc2ccc3nsnc3c2)cc1,-3,53*,-3,21,-3
CC(=O)Nc1cc(-c2cccc(CO)c2)cn2c(-c3ccc(F)cc3)cnc12,nt,18,nt,nt,7
CC1CCc2c(sc(NC(=O)c3ccc(-c4ccccc4[N+](=O)[O-])o3)c2C#N)C1 (stereo not given),-7,28,24,58*,33
CCOC(=O)c1sc2nc(C)nc(NCc3ccc(Cl)cc3)c2c1C,1,24,4,-7,1
COc1ccc(CCN2C(=O)C=CC2=O)cc1OC,nt,8,nt,109*,93*
O=C(COc1ccc(Cl)cc1)N1CCN(c2ccc([N+](=O)[O-])c(N3CCCCC3)c2)CC1,-4,78*,17,10,2
COc1ccc(OC)c(C2=Nn3c(nnc3-c3ccco3)SC2)c1,0,32,17,15,11
CCc1nc2ccc(C(=O)NCCCN(C)C)cn2c1N(C)Cc1ccc(OC)cc1,nt,-4,nt,nt,1
CSc1ccc(CN2CCN(S(=O)(=O)Cc3ccccc3)CC2)cc1,1,-5,-12,24,-7
CN1CCN(C(c2ccc(Cl)cc2)c2cc(Cl)c3cccnc3c2O)CC1 (stereo not given),-5,14,1,63*,11
CN(C(=O)CSc1nc2ccccc2o1)C1CCCCC1,1,-6,4,19,8
SMILES,APJ ag,EBI2 block,APJ antag,CCR6 antagonist,CXCR6 inh
COC(=O)[C@@]12C[C@@H](CC(=O)N3CCCC3)C(=O)N(Cc3ccco3)C1=CCC(C)(C)C2,nt,-5,nt,nt,nt
Cc1cc(C)cc(Cn2cc(CN3CC(N(C)C)CS3(=O)=O)nn2)c1 (stereo not given),nt,-13,nt,nt,-4
CN1CCN(C(c2ccc(C(F)(F)F)cc2)c2cc(Cl)c3cccnc3c2O)CC1 (stereo not given),-3,nt,13,nt,nt
COc1cc(C(=O)NC(=S)N(CCC#N)Cc2cccnc2)cc(OC)c1OC,-1,-14,6,3,-4
CCOC(=O)SC1=N/C(=C\c2ccc(N(C)C)cc2)C(=O)S1,-8,-24,22,51*,20
Cc1ccccc1NC(=S)Nc1cccc2cnccc12,16*,-12,-42,10,-8
O=C1C=C(c2ccccc2)CO1,nt,8,nt,-3,-5
COc1cc(/C=N/N=C2/C(=O)Nc3ccccc32)ccc1O,-3,-27,29,56*,14
C=CCNc1nc2cc(-c3ccccc3C)sc2c(=O)n1C,nt,14,nt,nt,18
O=S(=O)(O)c1cccc2c(N=Nc3ccc(O)c4ncccc34)cccc12,nt,11,nt,nt,37*
O=C(O)CC1S/C(=N/N=C/c2ccc(-c3ccc(Cl)c([N+](=O)[O-])c3)o2)NC1=O (stereo not given),-5,1,10,58*,15
COc1cccc(C(C[N+](=O)[O-])c2c(C)[nH]n(-c3ccccc3)c2=O)c1 (stereo not given),4,-36,-12,12,8
CN(C)c1ccc(/C=C/C=C2/SC(=S)N(c3ccccc3)C2=O)cc1,-6,9,39,45,52*
COc1ccc(OC)c(C(=O)c2ccc(C(=O)Nc3ccccc3)cc2)c1,2,-5,11,-5,-2
O=[N+]([O-])c1cnc(Sc2ccncn2)c([N+](=O)[O-])c1,nt,-12,nt,nt,100*
O=C1/C(=C/c2ccc([N+](=O)[O-])cc2)C=C(c2ccccc2)N1c1ccc(O)cc1,0,61*,6,54*,38*
O=C(OCc1ccccc1)c1c(-c2ccccc2)oc2c1C(OCCO)CCC2 (stereo not given),nt,5,nt,nt,16
Cc1ccc2cccc(OC(=O)c3ccc4c(c3)OCCO4)c2n1,-4,-13,26,52*,35
CC1(C(=O)NCc2ccccc2Br)CCN1Cc1ccc(-c2ccccn2)cc1 (stereo not given),nt,16,nt,nt,-9
CCCCCCCCCC[N+](C)(C)CC/C=C1/c2ccccc2Sc2ccc(Cl)cc21,1,-1,12,-4,49*
COc1ccc(-n2c(=O)c3c4c(sc3n(CC(=O)NCC3CCCO3)c2=O)CN(C(C)=O)CC4)cc1OC (stereo not given),nt,7,nt,nt,2
COc1ccc(NC(=O)CSc2ccccn2)cc1OC,0,-4,2,-10,-2
O=C(NCc1cccnc1)/C(=C\c1ccc(-c2ccc(Br)cc2)o1)S(=O)(=O)c1ccccc1,-2,62*,24,49,25
Cc1ccccc1C(=O)NC(=S)Nc1ccc(Oc2ccc(Cl)cc2)cc1,-6,22,36,53*,25
O=[N+]([O-])c1ccc(N/N=C/c2cccc(O)c2O)c(S(=O)(=O)N2CCOCC2)c1,-7,41*,58*,72*,55*
CC1=CN2C(=N)/C(=C/c3ccc(Sc4ccc(C)cc4)o3)C(=O)N=C2S1,-1,0,26,63*,34
Nc1cccc2c1C(=O)N(C(=O)c1ccco1)C2=O,-2,3,21,5,-2
COc1ccc(S(=O)(=O)N2CCOCC2)cc1NC(=O)c1ccc(S(=O)(=O)N(C)c2ccccc2OC)cc1,nt,17,nt,12,-3
CCN(C(=O)COC(=O)c1ccccc1Nc1ccccc1)c1c(N)n(Cc2ccccc2)c(=O)[nH]c1=O,nt,-5,nt,15,16
